Shown are actives, neighbours in structure and some others; about 2.3% of the full set was active somewhere.
RAM network inh – blocks the yeast RAM network. inhibition, % at 50 µM. S. cerevisiae dse1pr::URA3 reporter, 5-FOA growth OD615, 2 d; analog-sensitive cbk1-as2 kinase mutant strain. AID 868. 190,000 compounds, 1.8% hits;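 active = inhibition above a set limit, 3 SD over mean compound inhibition, cut at about 8.4% in these data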;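 note: inhibition rescues growth on 5-FOA so higher OD means more RAM inhibition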
ABCB1 block – inhibitors of human ABCB1 transporter, ABCG2 counter-screen. P08183. CCRF-Adr cells, JC-1 efflux, flow cytometry. inhibition, % at 6.6 µM. 190,000 compounds, 0.067% hits. AID 1326; in the data active = inhibition above about 40%;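 note: higher value means more JC-1 retained so stronger ABCB1 efflux block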
ABCG2 block – blocks JC-1 efflux by human ABCG2 transporter. Q9UNQ0. IgMXP3 cells, flow cytometry. inhibition, % at 6.6 µM. 190,000 compounds, 0.1% hits. AID 1325;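 active = inhibition above 80%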
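Read-out basis: Efflux inhibition in percent versus controls | Test system: ABCG2 IgMXP3 and barcoded ABCB1 CCRF-Adr cell mix | Quantity: 3 million cells/mL in well | Schedule: 10 min at 25 °C | Control set: Nicardipine as high control, DMSO as low control | Reagent: JC-1 as fluorescent efflux pump substrate | Signal: Flow cytometry of retained JC-1 fluorescence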
Arbovirus anti – arbovirus infection inhibition. arbovirus infection cell-based antiviral screen. inhibition, % at 10 µM. 200,000 compounds, 0.37% hits. AID 1251; in the data active = inhibition above about 30%
Each line names hits and unclear results; the compound was inactive in the other large screens.

O=C(c1ccco1)N1CCN(c2nc(-c3ccc(F)cc3)cs2)CC1	Arbovirus anti 30.8
COc1ccc(CN(CC(=O)NC2CCCC2)C(=O)c2ccc(-c3ccccc3)[nH]2)cc1	RAM network inh 8.8
COC(=O)c1ccccc1NC(=O)CSc1nnc(-c2ccc(OC)cc2)n1C	none
O=[N+]([O-])c1ccc(-c2csc(N3CCc4ccccc4C3)n2)cc1	none
CCOc1cc(/C=C(/C#N)c2nc3ccccc3[nH]2)ccc1OCc1ccc(C(=O)O)o1	RAM network inh 9.1
CCCCN(C)C1=Nc2cccc3cccc1c23	none
CC(C)CN(CC(C)C)CC(O)COc1ccccc1Br (stereo not drawn)	none
CCOc1ccccc1OCCCOc1ccc(C)cc1Cl	none
CC(=O)c1ccc(N2CCN(C(=O)CCCc3nc4ccccc4s3)CC2)cc1	RAM network inh 9.3
CCCCCCn1nc(C(=O)Nc2nc3c(s2)CCCC3)c2ccccc2c1=O	RAM network inh 10.9
COCCCn1c(C)nnc1SCc1ccc(C(C)(C)C)cc1	none
CCOC(=O)c1cnn(-c2nc(-c3ccccc3F)cs2)c1C(F)(F)F	none
CCCn1c(SCC(=O)Nc2ccc(C(=O)Nc3ccccc3OC)cc2)n[nH]c1=O	RAM network inh 9.2
CCOc1ccccc1-n1c(COc2ccccc2)nnc1SCC(N)=O	none
CC(C)n1c(NCCc2ccccc2)nc2c1c(=O)n(C)c(=O)n2C	Arbovirus anti 30.4
NC(=O)c1nsc(C(=O)N(CCc2ccccc2)C(C(=O)NC2CCCC2)c2ccco2)c1N (stereo not drawn)	RAM network inh 8.7
O=C(O)CCC(NS(=O)(=O)c1ccc(N2CCCC2=O)cc1)C(=O)O (stereo not drawn)	none
CSc1nc(N)nc(SCCS(=O)(=O)c2ccc(Cl)cc2)c1C#N	none
CC(C)c1ccc(-n2cccc2/C=C2/C(=N)N3C=CSC3=NC2=O)cc1	none
CCN(CC)S(=O)(=O)c1ccc2oc(C(=O)O)c(C)c2c1	none
NNc1ncnc2scc(-c3ccc(Cl)cc3)c12	none
CCN(CC)S(=O)(=O)c1ccc2oc(C(=O)NC(C)C)c(C)c2c1	ABCG2 block 94
Cc1ccc(-c2nc(CSc3nc4ccccc4c(=O)n3CCO)cs2)cc1	none
CCN1C(C)=C(C)S/C1=C1\SC(=S)N(C2CCCCC2)C1=O	none
O=C(NCc1ccco1)C(c1ccco1)N(Cc1cccs1)C(=O)Cn1nnc2ccccc21 (stereo not drawn)	RAM network inh 9.5
FC(F)(F)c1cc(-c2ccco2)nc(-n2nc(C(F)(F)F)cc2C2CC2)n1	RAM network inh 9.1
O=C(Nc1ccc2c(c1)OCCO2)C(=S)NCc1ccccc1	RAM network inh 8.7
CS(=O)(=O)c1ccc(Sc2nc3ccccc3s2)c([N+](=O)[O-])c1	none
CCOC(=O)c1c(-c2cccc([N+](=O)[O-])c2)csc1NC(=O)C1CC1	none
COc1cc(C(=O)Nc2nc(-c3ccc(Cl)cc3)c(C)s2)ccc1OCC(=O)Nc1ccc(F)cc1	none
Cc1ccc(CNC(=O)C(=O)NCC(c2ccco2)N2CCOCC2)cc1 (stereo not drawn)	none
O=S(=O)(c1cccs1)N1CN(Cc2cccs2)c2nc3ccccc3nc21	RAM network inh 8.6
C/C(=N\Nc1cccc2cccnc12)c1ccc[nH]1	none
CCNS(=O)(=O)c1ccc(CCC(=O)Nc2cc(Cl)ccc2Oc2ccccc2)cc1	RAM network inh 11
COc1ccc(-c2cc(C(=O)Nc3nc4c(C)cccc4s3)c3ccccc3n2)cc1OC	RAM network inh 8.6
CCOC(=O)c1cnc2c(-c3ccc(Cl)cc3)cnn2c1C	none
COc1ccccc1N(CN1C(=O)c2ccccc2C1=O)C(=O)c1cccnc1	none
COc1cc(/C=C/C(=O)OCC(=O)Nc2ccc(NC(C)=O)cc2)cc(S(=O)(=O)N2CCc3ccccc32)c1OC	RAM network inh 10.3
COC(=O)c1ccc(/C=N/NC(=O)CC(=O)NC(C)C)cc1	none
CCCCCn1nc(-c2ccccc2)c2nc3ccccc3nc21	none
Cc1cccc2cc(CN(Cc3ccco3)C(=O)NC3CCCCC3)c(=O)[nH]c12	none
COc1ccccc1N=c1oc2c(OC)cccc2cc1C(=O)NCc1ccco1	none
COc1ccc(CN(CC(=O)NC2CCCCC2)C(=O)CCCC(=O)Nc2ccccn2)cc1	none
Cc1ccc2nc(NC(=O)CSc3nnc(C)c(=O)n3N)sc2c1	RAM network inh 8.9
COc1ccc2nc(SCc3cccc(C)c3)nc(C)c2c1	none
COc1ccc(CNc2nc(SC)n[nH]2)cc1OC	none
CCOC(=O)c1cnc2c(-c3ccc(F)cc3)cnn2c1C(F)(F)F	Arbovirus anti 62
CN1/C(=C\C=C2/SC(=S)N(CC(=O)O)C2=O)C(C)(C)c2ccccc21	RAM network inh 9.1
COC(=O)c1sccc1NC(=O)CSc1cc(Cl)ccc1Cl	RAM network inh 9.5
N#Cc1c(Nc2ccccc2)sc(C(=O)c2ccc(F)cc2)c1N	RAM network inh 11
Nn1cnnc1SCC(=O)N(C1CCCCC1)C1CCCCC1	none
Cc1ccc(NC(=O)C(OC(=O)c2ccc(O)cc2)c2ccccc2)cc1Cl (stereo not drawn)	RAM network inh 8.5
O=C(CSc1nnc(Cc2cc(=O)[nH]c(=O)[nH]2)n1-c1ccccc1)N1CCCc2ccccc21	RAM network inh 8.6
Cc1cccc(N2CCN(C(=S)c3ccc(-c4ccccc4[N+](=O)[O-])o3)CC2)c1	RAM network inh 10.8
Cc1noc(/C=C/c2ccc(-c3ccccc3Cl)o2)c1[N+](=O)[O-]	RAM network inh 8.9
C=CCN1C(=O)S/C(=C\c2ccc(N3CCOCC3)cc2C)C1=O	RAM network inh 8.6
CCCC(=O)Oc1ccccc1C1SCc2cc(C)c(C)cc2CS1	Arbovirus anti 32
COc1ccc(CNC(=O)c2cc(-c3ccccc3OC)on2)cc1	RAM network inh 8.6
Cc1noc(NS(=O)(=O)c2ccc(N/C=C\C(=O)c3ccncc3)cc2)c1C	none
CCOc1cc(NC(=O)c2ccccn2)c(OCC)cc1NC(=O)c1ccccc1	RAM network inh 9.7
CCN(CC)S(=O)(=O)c1ccc(C(=O)Nc2nnc(-c3ccco3)o2)cc1	none
Cc1ccc(NC(=O)NC(=O)CSc2n[nH]c(N)n2)c(C)c1	none
Cc1ccc(O)c(-c2cc(-c3ccccc3C)[nH]n2)c1	none
COc1cc(S(=O)(=O)Nc2cccc(C)c2)ccc1N=Cc1c(C)[nH]n(-c2ccccc2)c1=O	RAM network inh 8.5
CCOC(=O)c1cnn(-c2nc(-c3ccc(F)cc3)cs2)c1C(F)(F)F	RAM network inh 9.2
COc1ccc(-c2c3c(cc(C)[n+]2[O-])oc2ccc(OC)cc23)cc1	Arbovirus anti 39.6
Cc1cccc(-n2c3nc(=O)[nH]c(=O)c-3cc3cc([N+](=O)[O-])ccc32)c1	Arbovirus anti 38
COc1ccccc1Nc1ncc(-c2cccs2)s1	RAM network inh 9.9

Screening data deposited in PubChem BioAssay by several laboratories.
